ChEMBL document CHEMBL1629526, “4-[1-(Substituted aryl/alkyl carbonyl)-benzoimidazol-2-yl]-benzenesulfonic acids: synthesis, antimicrobial activity, QSAR studies, and antiviral evaluation” (Eur J Med Chem, 2010)
Values after ≈ are worked out from the molar mass of the structure shown.

Columns and labels:
[1] = system: Vesicular stomatitis virus; experiment: Antiviral activity against Vesicular stomatitis virus infected in human HeLa cells assessed as inhibition of virus induced cytopathicity by visual scoring of CPE; type: functional, organism-based
[2] = system: Aspergillus niger; experiment: Antimicrobial activity against Aspergillus niger after 7 days by tube dilution method; type: functional; conditions: 168 h
[3] = system: Influenza B virus; experiment: Antiviral activity against Influenza B virus infected in MDCK cells assessed as inhibition of virus induced cytopathicity after 2 to 4 days by MTS assay; type: functional, organism-based
[4] = Cytotoxicity against cat CRFK cells assessed as cell viability by MTS assay; type: cell-based, Felis catus; conditions: crfk
How it was run: (§1)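 Uninfected cultures were run in parallel with the antiviral assays. Viability was read by colorimetric formazan MTS assay.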

[5] = system: Influenza A virus; experiment: Antiviral activity against Influenza A H3N2 virus subtype infected in MDCK cells assessed as inhibition of virus induced cytopathicity after 2 to 4 days by MTS assay; type: functional, organism-based
[6] = system: Staphylococcus aureus; experiment: Antimicrobial activity against Staphylococcus aureus after 24 hrs by tube dilution method; type: functional
[7] = Cytotoxicity against human HeLa cells assessed as altered cell morphology; type: cell-based
How it was run: (§2)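 Uninfected cell cultures run alongside the antiviral assays, exposed to serial compound dilutions and incubated at 37 °C for 2–4 days. Toxicity was scored microscopically and reported as the minimum cytotoxic concentration (MCC), the lowest concentration causing a detectable change in normal cell morphology.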

[8] = system: Human alphaherpesvirus 1; experiment: Antiviral activity against thymidine kinase deficient acyclovir-resistant Herpes simplex virus 1 KOS infected in HEL cells assessed as inhibition of virus induced cytopathicity after 2 to 4 days by MTS assay; type: functional, organism-based; conditions: Human alphaherpesvirus 1, KOS
[9] = system: Respiratory syncytial virus; experiment: Antiviral activity against Respiratory syncytial virus infected in human HeLa cells assessed as inhibition of virus induced cytopathicity by visual scoring of CPE; type: functional, organism-based
[10] = system: Coxsackievirus B4; experiment: Antiviral activity against coxsackievirus B4 infected in human HeLa cells assessed as inhibition of virus induced cytopathicity by visual scoring of CPE; type: functional, organism-based; conditions: Enterovirus B
[11] = system: Vaccinia virus; experiment: Antiviral activity against Vaccinia virus infected in HEL cells assessed as inhibition of virus induced cytopathicity after 2 to 4 days by MTS assay; type: functional, organism-based; conditions: Orthopoxvirus vaccinia
[12] = system: Candida albicans; experiment: Antimicrobial activity against Candida albicans after 48 hrs by tube dilution method; type: functional
[13] = system: Human alphaherpesvirus 1; experiment: Antiviral activity against Herpes simplex virus 1 KOS infected in HEL cells assessed as inhibition of virus induced cytopathicity after 2 to 4 days by MTS assay; type: functional, organism-based; conditions: Human alphaherpesvirus 1, KOS
[14] = Cytotoxicity against MDCK cells assessed as altered cell morphology; type: cell-based, Canis lupus familiaris; conditions: dog; how it was run: as §2
[15] = system: Bacillus subtilis; experiment: Antimicrobial activity against Bacillus subtilis after 24 hrs by tube dilution method; type: functional
How it was run: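 Serial dilutions in double-strength nutrient broth (I.P.) with ciprofloxacin as reference, tube dilution, incubated 37 °C for 24 h. MIC is the lowest concentration that inhibited growth.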

[16] = system: Coxsackievirus B4; experiment: Antiviral activity against Coxsackie virus B4 infected in african green monkey Vero cells assessed as inhibition of virus induced cytopathicity after 2 to 4 days by MTS assay; type: functional, organism-based; conditions: Enterovirus B
[17] = system: Influenza A virus; experiment: Antiviral activity against Influenza A H3N2 virus subtype infected in MDCK cells assessed as inhibition of virus induced cytopathicity by visual scoring of CPE; type: functional, organism-based
[18] = system: Escherichia coli; experiment: Antimicrobial activity against Escherichia coli after 24 hrs by tube dilution method; type: functional
[19] = system: Sindbis virus; experiment: Antiviral activity against Sindbis virus infected in african green monkey Vero cells assessed as inhibition of virus induced cytopathicity after 2 to 4 days by MTS assay; type: functional, organism-based
[20] = system: Coxsackievirus B4; experiment: Antiviral activity against coxsackievirus B4 infected in human HeLa cells assessed as inhibition of virus induced cytopathicity after 2 to 4 days by MTS assay; type: functional, organism-based; conditions: Enterovirus B
[21] = system: MDCK; experiment: Cytotoxicity against MDCK cells assessed as cell viability by MTS assay; type: cell-based, Canis lupus familiaris; conditions: dog, mdck; how it was run: as §1
[22] = system: Mammalian orthoreovirus 1; experiment: Antiviral activity against Reovirus 1 virus infected in african green monkey Vero cells assessed as inhibition of virus induced cytopathicity after 2 to 4 days by MTS assay; type: functional, organism-based; conditions: Mammalian orthoreovirus 1, Vero
[23] = system: HeLa; experiment: Cytotoxicity against human HeLa cells assessed as cell viability by MTS assay; type: cell-based; conditions: hela; how it was run: as §1
[24] = system: Vesicular stomatitis virus; experiment: Antiviral activity against Vesicular stomatitis virus infected in human HeLa cells assessed as inhibition of virus induced cytopathicity after 2 to 4 days by MTS assay; type: functional, organism-based
[25] = system: Influenza B virus; experiment: Antiviral activity against Influenza B virus infected in MDCK cells assessed as inhibition of virus induced cytopathicity by visual scoring of CPE; type: functional, organism-based
[26] = system: Vesicular stomatitis virus; experiment: Antiviral activity against Vesicular stomatitis virus infected in HEL cells assessed as inhibition of virus induced cytopathicity after 2 to 4 days by MTS assay; type: functional, organism-based
[27] = system: Human alphaherpesvirus 2; experiment: Antiviral activity against Herpes simplex virus 2 G infected in HEL cells assessed as inhibition of virus induced cytopathicity after 2 to 4 days by MTS assay; type: functional, organism-based; conditions: Human alphaherpesvirus 2, strain G
[28] = system: Punta Toro virus; experiment: Antiviral activity against Punta Toro virus infected in african green monkey Vero cells assessed as inhibition of virus induced cytopathicity after 2 to 4 days by MTS assay; type: functional, organism-based
[29] = system: Respiratory syncytial virus; experiment: Antiviral activity against Respiratory syncytial virus infected in human HeLa cells assessed as inhibition of virus induced cytopathicity after 2 to 4 days by MTS assay; type: functional, organism-based
[30] = system: Felid alphaherpesvirus 1; experiment: Antiviral activity against Feline herpesvirus 1 infected in cat CRFK cells assessed as inhibition of virus induced cytopathicity after 2 to 4 days by MTS assay; type: functional, organism-based; conditions: Felid alphaherpesvirus 1, CRFK
[31] = Cytotoxicity against african green monkey Vero cells assessed as altered cell morphology; type: cell-based; conditions: chlorocebus sabaeus; how it was run: as §2
[32] = Cytotoxicity against human HEL cells assessed as altered cell morphology; type: cell-based; how it was run: as §2
[33] = system: Feline coronavirus; experiment: Antiviral activity against Feline coronavirus infected in cat CRFK cells assessed as inhibition of virus induced cytopathicity after 2 to 4 days by MTS assay; type: functional, organism-based; conditions: Alphacoronavirus 1, CRFK
[34] = system: Human respirovirus 3; experiment: Antiviral activity against parainfluenza-3 virus infected in african green monkey Vero cells assessed as inhibition of virus induced cytopathicity after 2 to 4 days by MTS assay; type: functional, organism-based; conditions: Human respirovirus 3, Vero

## O=C(c1ccccc1)n1c(-c2ccc(S(=O)(=O)O)cc2)nc2ccccc21
[1]
  EC50: > 100 µg/mL
[2]
  MFC: > 50 µg/mL
[3]
  EC50: > 100 µg/mL
[4]
  CC50: > 100 µg/mL
[5]
  EC50: > 100 µg/mL
[6]
  MBC: 12.5 µg/mL (≈ 33 µM)
[7]
  MCC: > 100 µg/mL
[8]
  EC50: > 100 µg/mL
[9]
  EC50: > 100 µg/mL
[10]
  EC50: > 100 µg/mL
[11]
  EC50: > 100 µg/mL
[12]
  MFC: 50 µg/mL (≈ 132 µM)
[13]
  EC50: > 100 µg/mL
[14]
  MCC: > 100 µg/mL
[15]
  MBC: > 50 µg/mL
[16]
  EC50: > 100 µg/mL
[17]
  EC50: > 100 µg/mL
[18]
  MBC: 1.56 µg/mL (≈ 4.12 µM)
[19]
  EC50: > 100 µg/mL
[20]
  EC50: > 100 µg/mL
[21]
  CC50: > 100 µg/mL
[22]
  EC50: > 100 µg/mL
[23]
  CC50: > 100 µg/mL
[24]
  EC50: > 100 µg/mL
[25]
  EC50: > 100 µg/mL
[26]
  EC50: > 100 µg/mL
[27]
  EC50: > 100 µg/mL
[28]
  EC50: > 100 µg/mL
[29]
  EC50: > 100 µg/mL
[30]
  EC50: > 100 µg/mL
[31]
  MCC: > 100 µg/mL
[32]
  MCC: > 100 µg/mL
[33]
  EC50: > 100 µg/mL
[34]
  EC50: > 100 µg/mL

## O=C(c1cccnc1)n1c(-c2ccc(S(=O)(=O)O)cc2)nc2ccccc21
[1]
  EC50: > 100 µg/mL
[2]
  MFC: > 50 µg/mL
[3]
  EC50: > 100 µg/mL
[4]
  CC50: > 100 µg/mL
[5]
  EC50: > 100 µg/mL
[6]
  MBC: 12.5 µg/mL (≈ 32.9 µM)
[7]
  MCC: > 100 µg/mL
[8]
  EC50: > 100 µg/mL
[9]
  EC50: > 100 µg/mL
[10]
  EC50: > 100 µg/mL
[11]
  EC50: > 100 µg/mL
[12]
  MFC: > 50 µg/mL
[13]
  EC50: > 100 µg/mL
[14]
  MCC: > 100 µg/mL
[15]
  MBC: > 50 µg/mL
[16]
  EC50: > 100 µg/mL
[17]
  EC50: > 100 µg/mL
[18]
  MBC: 1.56 µg/mL (≈ 4.11 µM)
[19]
  EC50: > 100 µg/mL
[20]
  EC50: > 100 µg/mL
[21]
  CC50: > 100 µg/mL
[22]
  EC50: > 100 µg/mL
[23]
  CC50: > 100 µg/mL
[24]
  EC50: > 100 µg/mL
[25]
  EC50: > 100 µg/mL
[26]
  EC50: > 100 µg/mL
[27]
  EC50: > 100 µg/mL
[28]
  EC50: > 100 µg/mL
[29]
  EC50: > 100 µg/mL
[30]
  EC50: > 100 µg/mL
[31]
  MCC: > 100 µg/mL
[32]
  MCC: > 100 µg/mL
[33]
  EC50: > 100 µg/mL
[34]
  EC50: > 100 µg/mL
